Results on 20 molecules are retold here after ChEMBL document CHEMBL1250457, “Elucidation of the topography of the thapsigargin binding site in the sarco-endoplasmic calcium ATPase” (Bioorg Med Chem, 2010).

Molecules are shown by their SMILES.

For this assay, the target named is Sarcoplasmic/endoplasmic reticulum calcium ATPase 1 (Oryctolagus cuniculus, UniProt P04191). In words: Inhibition of rabbit sarcoplasmic reticulum calcium ATPase by ATP regeneration assay. In short, it runs like this: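 SERCA1a purified from rabbit skeletal muscle SR vesicles with low deoxycholate. Enzyme (1 mg/mL) pre-equilibrated 2.5–6 min with cumulatively added inhibitor (DMSO) in 1 mM EGTA, 1 mM Mg2+, 10 mM Tes pH 7.5, 100 mM KCl. Then diluted to 4 nM at 20 °C into NADH-coupled PK/LDH medium: 0.1 mM Ca2+, 1 mM Mg2+, 5 mM MgATP, 1 mM PEP, 0.15 mM NADH. Rate of A340 decrease.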
Sequence of Sarcoplasmic/endoplasmic reticulum calcium ATPase 1 (P04191 whole entry): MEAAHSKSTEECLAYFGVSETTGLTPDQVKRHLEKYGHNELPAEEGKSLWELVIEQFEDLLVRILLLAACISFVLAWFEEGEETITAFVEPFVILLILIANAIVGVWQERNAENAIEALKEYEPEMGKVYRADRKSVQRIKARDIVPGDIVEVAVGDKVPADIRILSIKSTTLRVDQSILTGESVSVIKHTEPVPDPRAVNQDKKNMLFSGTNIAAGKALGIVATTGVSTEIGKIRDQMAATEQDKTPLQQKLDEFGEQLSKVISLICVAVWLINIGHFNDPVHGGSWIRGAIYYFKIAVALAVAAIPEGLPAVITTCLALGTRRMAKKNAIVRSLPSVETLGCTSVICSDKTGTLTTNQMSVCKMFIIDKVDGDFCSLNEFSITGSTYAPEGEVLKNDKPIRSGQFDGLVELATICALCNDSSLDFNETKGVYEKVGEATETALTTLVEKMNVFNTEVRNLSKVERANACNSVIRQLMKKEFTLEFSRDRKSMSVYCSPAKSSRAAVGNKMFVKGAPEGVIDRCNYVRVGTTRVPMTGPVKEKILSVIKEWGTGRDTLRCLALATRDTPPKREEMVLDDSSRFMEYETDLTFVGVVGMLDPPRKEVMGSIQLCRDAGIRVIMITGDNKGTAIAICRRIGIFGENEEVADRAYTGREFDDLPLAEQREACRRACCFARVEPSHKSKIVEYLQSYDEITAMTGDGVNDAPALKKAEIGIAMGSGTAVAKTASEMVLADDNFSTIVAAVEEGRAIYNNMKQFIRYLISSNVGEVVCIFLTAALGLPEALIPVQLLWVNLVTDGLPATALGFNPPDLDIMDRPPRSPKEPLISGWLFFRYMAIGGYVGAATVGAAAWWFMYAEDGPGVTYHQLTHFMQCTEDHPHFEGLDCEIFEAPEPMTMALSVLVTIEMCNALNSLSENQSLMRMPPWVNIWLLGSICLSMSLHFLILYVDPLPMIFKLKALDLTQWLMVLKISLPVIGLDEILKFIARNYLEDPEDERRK
On to `C/C=C(/C)C(=O)O[C@H]1C(C)=C2[C@H]([C@@H]1OC(=O)CCCCCCC)[C@@](C)(O)C[C@H](OC(=O)CCC)[C@@]1(O)[C@H]2OC(=O)[C@@]1(C)O`, for which the IC50 (usually the point on the concentration scale where inhibition reaches its midpoint) came out at 20 nM. To `C/C=C(/C)C(=O)O[C@H]1C(C)=C2[C@H]([C@@H]1OC(=O)CCCCCCC)[C@@](C)(O)C[C@H](OC(=O)CCCCCCC)[C@@]1(O)[C@H]2OC(=O)[C@@]1(C)O` belongs 20 nM; to `C/C=C(/C)C(=O)O[C@H]1C(C)=C2[C@H]([C@@H]1OC(=O)CCCCCCC)[C@@](C)(OC(=O)CCC)C[C@H](OC(=O)CCC)[C@@]1(O)[C@H]2OC(=O)[C@@]1(C)O`, 2.5 nM; to `C/C=C(/C)C(=O)O[C@H]1C(C)=C2[C@H]([C@@H]1OC(=O)CCCCCCC)[C@@](C)(OC(=O)CCCCCCC)C[C@H](OC(=O)CCC)[C@@]1(O)[C@H]2OC(=O)[C@@]1(C)O`, 16 nM. For the molecule `C/C=C(/C)C(=O)O[C@H]1C(C)=C2[C@H]([C@@H]1OC(=O)CCCCCCC)[C@@](C)(OC(=O)c1ccccc1)C[C@H](OC(=O)CCC)[C@@]1(O)[C@H]2OC(=O)[C@@]1(C)O`, the IC50 was determined as 15.6 nM. As for `C/C=C(/C)C(=O)O[C@H]1C(C)=C2[C@H]([C@@H]1OC(=O)CCCCCCC)[C@@](C)(OC(=O)c1ccc(-c3ccccc3)cc1)C[C@H](OC(=O)CCC)[C@@]1(O)[C@H]2OC(=O)[C@@]1(C)O`, the IC50 was over 70 nM. In the case of `C/C=C(/C)C(=O)O[C@H]1C(C)=C2[C@H]([C@@H]1OC(=O)CCCCCCC)[C@@](C)(OC(=O)Cc1ccc(-c3ccccc3)cc1)C[C@H](OC(=O)CCC)[C@@]1(O)[C@H]2OC(=O)[C@@]1(C)O`, the IC50 came to 27 nM. With `C/C=C(/C)C(=O)O[C@H]1C(C)=C2[C@H]([C@@H]1OC(=O)c1ccccc1)[C@@](C)(OC(C)=O)C[C@H](OC(=O)CCC)[C@@]1(O)[C@H]2OC(=O)[C@@]1(C)O`, the IC50 stood at 1.6 nM.

Regarding `C/C=C(/C)C(=O)O[C@H]1C(C)=C2[C@H]([C@@H]1OC(=O)CCCCCCC)[C@@](C)(OC(=O)CCC)C[C@@H]1OC(C)(C)O[C@]3(C)C(=O)O[C@@H]2[C@]13OC(=O)CCC`, the IC50 was over 70 nM. As to `C/C=C(/C)C(=O)O[C@H]1C(C)=C2[C@H]([C@@H]1OC(=O)CCCCCCC)[C@@](C)(OC(=O)CCC)C[C@@H]1OC(C)(C)O[C@]3(C)C(=O)O[C@@H]2[C@]13O`, the half-maximal inhibitory concentration (IC50) amounted to 19 nM.

In the case of `C/C=C(/C)C(=O)O[C@H]1C(C)=C2[C@H]([C@@H]1OC(=O)CCCCCCC)[C@@](C)(OC(=O)CCC)C[C@H](OC(=O)CCC)[C@@]1(O)[C@H]2OC(=O)[C@@]1(C)OC(=O)CCC`, the IC50 worked out at 11.1 nM.

As for `CCCCCCCC(=O)O[C@H]1[C@H]2C(=C(C)[C@@H]1O)[C@@H]1OC(=O)[C@@](C)(O)[C@@]1(O)[C@@H](OC(=O)CCC)C[C@]2(C)OC(C)=O`, the IC50 is over 70 nM. For `CCCCCCCC(=O)O[C@H]1[C@H]2C(=C(C)[C@@H]1OC(=O)c1ccccc1)[C@@H]1OC(=O)[C@@](C)(O)[C@@]1(O)[C@@H](OC(=O)CCC)C[C@]2(C)OC(C)=O`, the IC50 turned out to be 0.8 nM.

With `CCCCCCCC(=O)O[C@H]1[C@H]2C(=C(C)[C@@H]1OC(=O)c1cccc(C)c1)[C@@H]1OC(=O)[C@@](C)(O)[C@@]1(O)[C@@H](OC(=O)CCC)C[C@]2(C)OC(C)=O`, the IC50 worked out at 9 nM.

Take `CCCCCCCC(=O)O[C@H]1[C@H]2C(=C(C)[C@@H]1OC(=O)Cc1ccc(-c3ccccc3)cc1)[C@@H]1OC(=O)[C@@](C)(O)[C@@]1(O)[C@@H](OC(=O)CCC)C[C@]2(C)OC(C)=O`: the IC50 came out at 18 nM. Regarding `CCCCCCCC(=O)O[C@H]1[C@H]2C(=C(C)[C@@H]1OC(=O)c1ccccc1-c1ccccc1)[C@@H]1OC(=O)[C@@](C)(O)[C@@]1(O)[C@@H](OC(=O)CCC)C[C@]2(C)OC(C)=O`, the concentration for half-maximal inhibition (IC50) stood at 3 nM. To `CCCCCCCC(=O)O[C@H]1[C@H]2C(=C(C)[C@@H]1OC(=O)c1ccc(C)cc1)[C@@H]1OC(=O)[C@@](C)(O)[C@@]1(O)[C@@H](OC(=O)CCC)C[C@]2(C)OC(C)=O` belongs 44 nM; to `CCCCCCCC(=O)O[C@H]1[C@H]2C(=C(C)[C@@H]1OC(=O)c1ccc(-c3ccccc3)cc1)[C@@H]1OC(=O)[C@@](C)(O)[C@@]1(O)[C@@H](OC(=O)CCC)C[C@]2(C)OC(C)=O`, over 70 nM; to `C/C=C(/C)C(=O)O[C@H]1C(C)=C2[C@H]([C@@H]1OC(=O)CCCCCCC)[C@@](C)(OC(C)=O)C[C@H](O)[C@@]1(O)[C@H]2OC(=O)[C@@]1(C)O` [DEBUTANOYLTHAPSIGARGIN], 10 nM.

On to `C/C=C(/C)C(=O)O[C@H]1C(C)=C2[C@H]([C@@H]1OC(=O)CCCCCCC)[C@@](C)(OC(C)=O)C[C@H](OC(=O)CCC)[C@@]1(O)[C@H]2OC(=O)[C@@]1(C)O` [THAPSIGARGIN], for which the half-inhibitory concentration (IC50) was 0.2 nM.
